The nature of data set [1]: folding enthalpy; higher = less favourable; fluorescence melt of hairpins on a sequencing array, two-state fit. The settings on record: sodium 0.088 M. Summed up:
(§1)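 Melting temperature and folding enthalpy were obtained by bootstrapped two-state fitting. Fits used Cy3 fluorescence of library hairpins with annealed Cy3 and quencher oligos on a sequenced MiSeq flow cell, imaged in 50 mM Na-HEPES pH 8.0, 25 mM NaCl in 2.5 °C steps up to 60 °C and normalised to pre-quench Cy3 and control constructs. Four replicates were combined by inverse-variance weighting, and fitted temperatures were raised by 9.35 °C to match UV melts.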

The nature of data set [2]: melting temperature; fluorescence melt of hairpins on a sequencing array, two-state fit, raised by 9.35 °C to match UV melts. The settings on record: sodium 0.088 M. In a few lines:
as §1

Take GCTATGCGAAAGCAGTGC ((..(((....)))..)): the folding enthalpy in data set [1] was -19.1 kcal/mol. Further, the Tm in data set [2] was 46.9 °C.

GCTATGCGAAAGCGGAGC (((..((....))..))): the folding enthalpy in data set [1] is -26.3 kcal/mol. Besides, the Tm in data set [2] turned out to be 53.6 °C.

For GCTATGCGAAAGCTCAGC (((..((....))..))), the folding enthalpy in data set [1] is -19.1 kcal/mol. Moreover, the Tm in data set [2] was 36.2 °C.

Regarding GCTATGCGAAAGCTTAGC ((((.((....)).)))), the folding enthalpy in data set [1] was -28.9 kcal/mol. Moreover, in data set [2], the Tm is 60.8 °C.

As to GCTATGCGAAAGCTTGGC ((.(.((....)).).)), the folding enthalpy in data set [1] is -24.6 kcal/mol. Moreover, in data set [2], the Tm worked out at 42.1 °C.

GCTATGGAAACATAGC ((((((....)))))): the folding enthalpy in data set [1] is -35.4 kcal/mol. In addition, the Tm in data set [2] came to 55.6 °C.

Consider GCTATGTCGAAAGACAGC (((..(((....)))))), for which the folding enthalpy in data set [1] was -14 kcal/mol. In addition, the Tm in data set [2] came out at 41.5 °C.

Take GCTATTCGAAAGAAGAGC (((.(((....))).))): the folding enthalpy in data set [1] is -39.9 kcal/mol. Also, in data set [2], the Tm turned out to be 51.1 °C.

Regarding GCTCAACGAAAGTTAGC (((.(((....)))))), the folding enthalpy in data set [1] is -22.2 kcal/mol. Also, the Tm in data set [2] came to 41.1 °C.

Take GCTCAAGCGAAAGCTAGC (((..(((....)))))): in data set [1], the folding enthalpy is -14.1 kcal/mol. The Tm in data set [2] is 40.6 °C.

On to GCTCAAGGAAACTTGAAC (.(((((....))))).), for which, in data set [1], the folding enthalpy is -15 kcal/mol. For the same sequence, the Tm in data set [2] is 31.8 °C.

Take GCTCACCGAAAGGTAGC (((.(((....)))))): in data set [1], the folding enthalpy was -22.4 kcal/mol. The Tm in data set [2] is 50.2 °C.

In the case of GCTCACGAAAGTGATAGC ((((((....)))..))), the folding enthalpy in data set [1] was -17.4 kcal/mol. The Tm in data set [2] came to 47.4 °C.

GCTCACGAAAGTGCAGC ((((((....))).))): in data set [1], the folding enthalpy was -22.9 kcal/mol. Besides, in data set [2], the Tm was found to be 52 °C.

For the sequence GCTCACGAAAGTGCTAGC ((((((....)))..))), the folding enthalpy in data set [1] was -15.6 kcal/mol. The Tm in data set [2] is 35.8 °C.

On to GCTCACGAAAGTGGTAGC ((((((....)))..))), for which the folding enthalpy in data set [1] is -19.7 kcal/mol. Also, the Tm in data set [2] is 44.7 °C.

For GCTCACGGAAACGTGAAC (.(((((....))))).), the folding enthalpy in data set [1] was -13 kcal/mol. Besides, in data set [2], the Tm came out at 42.3 °C.

In the case of GCTCACGGAAACGTGGGC ((.((((....)))).)), the folding enthalpy in data set [1] is -47.8 kcal/mol. For the same sequence, the Tm in data set [2] was 59.6 °C.

On to GCTCAGCGAAAGCAGAGC ((((.((....)).)))), for which, in data set [1], the folding enthalpy was -36.3 kcal/mol. Besides, in data set [2], the Tm was found to be 67.3 °C.

For GCTCAGCGAAAGCAGCGC ((.(.((....)).).)), in data set [1], the folding enthalpy was -18 kcal/mol. In data set [2], the Tm is 49.4 °C.

With GCTCAGCGAAAGCATAGC (((..((....))..))), the folding enthalpy in data set [1] is -16 kcal/mol. The Tm in data set [2] came to 38.5 °C.

GCTCAGCGAAAGCGCAGC (((..((....))..))): the folding enthalpy in data set [1] is -14.8 kcal/mol. For the same sequence, the Tm in data set [2] worked out at 45.7 °C.

With GCTCAGCGAAAGCGGCGC ((.(.((....)).).)), the folding enthalpy in data set [1] was -19.5 kcal/mol. In data set [2], the Tm is 58.4 °C.

Turning to GCTCAGCGAAAGCGGTGC ((.(.((....)).).)), the folding enthalpy in data set [1] is -17.8 kcal/mol. Besides, in data set [2], the Tm was 55.2 °C.

GCTCATGGAAACATGGGC ((.((((....)))).)): the folding enthalpy in data set [1] was -34.2 kcal/mol. The Tm in data set [2] was 53 °C.

With GCTCCAGCGAAAGCTAGC (((..(((....)))))), the folding enthalpy in data set [1] was -8.7 kcal/mol. In addition, the Tm in data set [2] worked out at 34 °C.

Consider GCTCCAGGAAACCAGAGC ((((..(....)..)))), for which the folding enthalpy in data set [1] is -19.4 kcal/mol. For the same sequence, the Tm in data set [2] came to 34.4 °C.

Consider GCTCCCCGAAAGGGCAGC (((.(((....))).))), for which, in data set [1], the folding enthalpy is -21 kcal/mol. Further, the Tm in data set [2] was 48 °C.

In the case of GCTCCCGAAAGGGATAGC ((((((....)))..))), the folding enthalpy in data set [1] is -17.5 kcal/mol. Also, the Tm in data set [2] was determined as 48.4 °C.

Turning to GCTCCCGAAAGGGCTAGC ((((((....)))..))), the folding enthalpy in data set [1] is -12.8 kcal/mol. For the same sequence, in data set [2], the Tm was 38.6 °C.

On to GCTCCCGAAAGGGTAAGC ((((((....)))..))), for which, in data set [1], the folding enthalpy is -20.7 kcal/mol. Besides, in data set [2], the Tm amounted to 46.2 °C.

Take GCTCCGCGAAAGCAGGGC ((.(.((....)).).)): the folding enthalpy in data set [1] is -16 kcal/mol. For the same sequence, the Tm in data set [2] was 50.1 °C.

Turning to GCTCCGCGAAAGCGAGGC ((..(((....)))..)), the folding enthalpy in data set [1] was -14.4 kcal/mol. Besides, the Tm in data set [2] worked out at 55.6 °C.

GCTCCGCGAAAGCGTAGC (((.(((....))).))): in data set [1], the folding enthalpy is -32.6 kcal/mol. The Tm in data set [2] stood at 51.8 °C.

In the case of GCTCCGCGAAAGCTGAGC ((((.((....)).)))), the folding enthalpy in data set [1] is -32.3 kcal/mol. In addition, in data set [2], the Tm was found to be 61.1 °C.

As to GCTCCTGCGAAAGCAAGC (((..(((....)))))), in data set [1], the folding enthalpy is -9.07 kcal/mol. Further, the Tm in data set [2] stood at 26.7 °C.

Values taken from the array DNA melting data of Ke et al. (doi:10.1101/2024.01.08.574731).
